Laboratory results published in ChEMBL document CHEMBL2169835, “Flavonoid dimers as novel, potent antileishmanial agents” (J Med Chem, 2012).

Experiments:
RAW264.7 = assay: Cytotoxicity against mouse RAW264.7 cells after 72 hrs by MTS assay; assay type: cell-based; conditions: RAW264.7, 72 h
Summary of the method: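 RAW 264.7 murine macrophage line was plated at 1 × 10^4 cells per well in supplemented DMEM. Cells received a graded compound series for 72 h at 37 °C, 5% CO2, with a maximum of 1% DMSO. Viability was measured by MTS with PMS coupling at OD 490 nm, as percent of untreated control. The IC50 was the concentration reducing OD by half, given as mean ± SEM, N = 1–4.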

Leishmania donovani [1] = assay: Antimicrobial activity against SSG-resistant Leishmania donovani 39 promastigote assessed as inhibition of parasite growth after 72 hrs by MTS assay; assay type: functional, organism-based; conditions: Leishmania donovani, 39, 72 h
Summary of the method: (§1)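 Promastigotes were grown in Schneider's medium pH 6.9 with 10% heat-inactivated FBS at 27 °C, seeded at 1 × 10^5 per well, and exposed to serial concentrations for 72 h at 27 °C. Compounds were in DMSO (≤1% final) or water. MTS:PMS (20:1) was added for 4 h, then OD490 was read. Survival was % of untreated control; IC50 = concentration halving OD; N = 1−4.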

Leishmania donovani [2] = assay: Antimicrobial activity against wild-type Leishmania donovani AG83 promastigote assessed as inhibition of parasite growth after 72 hrs by MTS assay; assay type: functional, organism-based; conditions: AG83, 72 h
Summary of the method: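 Promastigotes were grown in Schneider's medium pH 6.9 with 10% heat-inactivated FBS at 27 °C, seeded at 1 × 10^5 per well, and exposed to serial concentrations for 72 h at 27 °C. Compounds were in DMSO (≤1% final) or water. MTS:PMS (20:1) was added for 4 h, then OD490 was read.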

Leishmania donovani [3] = assay: Antimicrobial activity against pentamidine-resistant Leishmania donovani AG83PentR50 promastigote assessed as inhibition of parasite growth after 72 hrs by MTS assay; assay type: functional, organism-based; conditions: AG83PentR50, 72 h; summary of the method: as §1

Compound	IC50 (RAW264.7) [µM]	IC50 (Leishmania donovani [1]) [µM]	IC50 (Leishmania donovani [2]) [µM]	IC50 (Leishmania donovani [3]) [µM]
O=c1cc(-c2ccc(OCCOCCN(CCCc3ccccc3)CCOCCOc3ccc(-c4cc(=O)c5ccccc5o4)cc3)cc2)oc2ccccc12	85	18.4	8.9	–
O=C(O)CCC(=O)N(CCOCCOc1ccc(-c2cc(=O)c3ccccc3o2)cc1)CCOCCOc1ccc(-c2cc(=O)c3ccccc3o2)cc1	65	> 100	> 100	27
Cc1c(-c2ccc(OCCOCCOCCOCCOc3ccc(-c4oc5ccccc5c(=O)c4C)cc3)cc2)oc2ccccc2c1=O	8.1	> 19	6.9	> 20
O=c1cc(-c2ccc(OCCOCCNCCOCCOc3ccc(-c4cc(=O)c5ccccc5o4)cc3)cc2)oc2ccccc12	2.1	2.3	3.3	1.1
O=c1cc(-c2ccc(OCCOCCOCCOCCOCCOc3ccc(-c4cc(=O)c5ccc(F)cc5o4)cc3)cc2)oc2cc(F)ccc12	> 100	4.8	4.1	3.7
O=c1cc(-c2ccc(OCCOCCOCCOCCOCCOCCOc3ccc(-c4cc(=O)c5c(O)cc(O)cc5o4)cc3)cc2)oc2cc(O)cc(O)c12	–	1.4	> 24	11.8
O=c1cc(-c2ccc(OCCOCCN(CCO)CCOCCOc3ccc(-c4cc(=O)c5ccccc5o4)cc3)cc2)oc2ccccc12	6.4	7.2	3.2	–
O=c1c(O)c(-c2ccc(OCCOCCOCCOCCOc3ccc(-c4oc5ccccc5c(=O)c4O)cc3)cc2)oc2ccccc12	–	> 24	> 24	–
O=c1cc(-c2ccc(OCCOCCN(CCOCCOc3ccc(-c4cc(=O)c5ccccc5o4)cc3)Cc3ccc(C(F)(F)F)cc3)cc2)oc2ccccc12	–	–	14.1	–
O=c1cc(-c2ccc(OCCOCCN(CCOCCOc3ccc(-c4cc(=O)c5ccccc5o4)cc3)Cc3ccnc4ccccc34)cc2)oc2ccccc12	–	–	20.4	–
CC(C)(C)OC(=O)N(CCOCCOc1ccc(-c2cc(=O)c3ccccc3o2)cc1)CCOCCOc1ccc(-c2cc(=O)c3ccccc3o2)cc1	> 100	1.6	3.2	1.1
O=c1cc(-c2ccc(OCCOCCOCCOc3ccc(-c4cc(=O)c5c(O)cc(O)cc5o4)cc3)cc2)oc2cc(O)cc(O)c12	> 200	2.7	5.6	6.7
O=c1cc(-c2ccc(OCCOCCN(CCOCCOc3ccc(-c4cc(=O)c5ccccc5o4)cc3)Cc3ccccc3F)cc2)oc2ccccc12	–	–	> 100	–
O=c1cc(-c2ccc(OCCOCCOCCOCCOCCOc3ccc(-c4cc(=O)c5c(O)cc(O)cc5o4)cc3)cc2)oc2cc(O)cc(O)c12	> 200	1.8	2.3	2.6
CCOC(=O)CCN(CCOCCOc1ccc(-c2cc(=O)c3ccccc3o2)cc1)CCOCCOc1ccc(-c2cc(=O)c3ccccc3o2)cc1	16	6.6	3.8	–
Cc1c(-c2ccc(OCCOCCOCCOCCOCCOc3ccc(-c4oc5ccccc5c(=O)c4C)cc3)cc2)oc2ccccc2c1=O	3.1	4.2	4.8	4.6
Cc1ccc2c(=O)cc(-c3ccc(OCCOCCOCCOCCOCCOc4ccc(-c5cc(=O)c6ccc(C)cc6o5)cc4)cc3)oc2c1	> 80	7.9	4.4	3.8
CCc1ccc2oc(-c3ccc(OCCOCCOCCOCCOCCOc4ccc(-c5cc(=O)c6cc(CC)ccc6o5)cc4)cc3)cc(=O)c2c1	> 200	4.6	4.7	6.3

Compound	IC50 (RAW264.7) [µM]	IC50 (Leishmania donovani [1]) [µM]	IC50 (Leishmania donovani [2]) [µM]	IC50 (Leishmania donovani [3]) [µM]
O=c1cc(-c2ccc(OCCOCCOCCOCCOCCOCCOCCOCCOc3ccc(-c4cc(=O)c5ccccc5o4)cc3)cc2)oc2ccccc12	4.4	4.6	5	6
O=c1cc(-c2ccc(OCCOCCOCCOCCOCCOCCOCCOCCOCCOc3ccc(-c4cc(=O)c5ccccc5o4)cc3)cc2)oc2ccccc12	8.1	8.6	9.4	10.6
Cc1ccc2oc(-c3ccc(OCCOCCOCCOCCOc4ccc(-c5cc(=O)c6cc(C)ccc6o5)cc4)cc3)cc(=O)c2c1	> 100	> 24	> 24	> 24
Cc1ccc2oc(-c3ccc(OCCOCCOCCOCCOCCOc4ccc(-c5cc(=O)c6cc(C)ccc6o5)cc4)cc3)cc(=O)c2c1	> 100	4.3	> 24	> 24
O=c1cc(-c2ccc(OCCOCCOCCOCCOCCOCCOCCOCCOCCOCCOCCOCCOCCOc3ccc(-c4cc(=O)c5ccccc5o4)cc3)cc2)oc2ccccc12	8.4	8.2	9.2	7.9
O=c1cc(-c2ccc(OCCOCCOCCOCCOc3ccc(-c4cc(=O)c5c(O)cc(O)cc5o4)cc3)cc2)oc2cc(O)cc(O)c12	> 200	1.9	2.2	3.1
Cc1ccc(S(=O)(=O)N(CCOCCOc2ccc(-c3cc(=O)c4ccccc4o3)cc2)CCOCCOc2ccc(-c3cc(=O)c4ccccc4o3)cc2)cc1	> 100	> 100	100	–
Cc1c(-c2ccc(OCCOCCOCCOCCOCCOCCOc3ccc(-c4oc5ccccc5c(=O)c4C)cc3)cc2)oc2ccccc2c1=O	2.3	2.8	1.9	2.5
O=c1cc(-c2ccc(OCCOCCN(CCOCCOc3ccc(-c4cc(=O)c5ccccc5o4)cc3)Cc3cccc(F)c3)cc2)oc2ccccc12	–	–	> 100	–
Cc1ccc2c(=O)cc(-c3ccc(OCCOCCOCCOCCOc4ccc(-c5cc(=O)c6ccc(C)cc6o5)cc4)cc3)oc2c1	88.6	> 24	> 24	> 24
O=c1cc(-c2ccc(OCCOCCOCCOCCOc3ccc(-c4cc(=O)c5c(O)cccc5o4)cc3)cc2)oc2cccc(O)c12	–	> 24	> 24	–
O=c1cc(-c2ccc(OCCOCCN(CCOCCOc3ccc(-c4cc(=O)c5ccccc5o4)cc3)Cc3ccc([N+](=O)[O-])cc3)cc2)oc2ccccc12	70.3	> 100	> 100	–
COC(=O)c1ccc(CN(CCOCCOc2ccc(-c3cc(=O)c4ccccc4o3)cc2)CCOCCOc2ccc(-c3cc(=O)c4ccccc4o3)cc2)cc1	45.7	> 100	> 100	–
CS(=O)(=O)N(CCOCCOc1ccc(-c2cc(=O)c3ccccc3o2)cc1)CCOCCOc1ccc(-c2cc(=O)c3ccccc3o2)cc1	96	0.9	0.75	–
CCN(CCOCCOc1ccc(-c2cc(=O)c3ccccc3o2)cc1)CCOCCOc1ccc(-c2cc(=O)c3ccccc3o2)cc1	8.3	5.5	3.2	–
O=c1cc(-c2ccc(OCCOCCN(CCOCCOc3ccc(-c4cc(=O)c5ccccc5o4)cc3)Cc3ccc(F)cc3)cc2)oc2ccccc12	–	–	> 100	–
O=c1cc(-c2ccc(OCCOCCN(CCOCCOc3ccc(-c4cc(=O)c5ccccc5o4)cc3)Cc3ccccc3)cc2)oc2ccccc12	> 79	12.3	8.4	–
O=c1cc(-c2ccc(OCCOCCN(CCOCCOc3ccc(-c4cc(=O)c5ccccc5o4)cc3)Cc3cc(F)c(F)c(F)c3)cc2)oc2ccccc12	–	–	33.3	–
